Laboratory results as given in ChEMBL document CHEMBL4725488, “Dual-Stage Picolinic Acid-Derived Inhibitors of Toxoplasma gondii” (ACS Med Chem Lett, 2020).
In brackets after ≈: the same amount, converted by molar mass. Activity calls are given as the source filed them. The calls are words filed in the database; no cut-off is given here.

What was measured:
Toxoplasma gondii [1] = experiment: Antiparasitic activity against Toxoplasma gondii ME49 bradyzoite infected in human HFF-1 cells assessed as inhibition of parasitic growth preincubated for 48 hrs followed by [5,6-3H]uracil addition and measured after 24 hrs by liquid scintillation counting analysis; format: functional, organism-based
Method in brief: (§1)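 HFF host cells harbouring tachyzoites, or bradyzoites differentiated in vitro by base-mediated maturation, were exposed to compounds in dose–response format. EC50 was the concentration inhibiting 50% of parasites. Tested at least in triplicate (n ≥ 3) unless noted, some in duplicate (n = 2).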

[2] = (§2) Cytotoxicity against HFF cells assessed as reduction in cell viability incubated for 72 hrs by Cell titer assay; format: cell-based; conditions: human, HFF cells
Method in brief: (§3)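 Uninfected HFF cells exposed to compounds for 72 h. CC50 is the concentration that cuts cell viability by 50%. At least triplicate (n ≥ 3) unless noted, some in duplicate.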

Toxoplasma gondii [3] = experiment: Antiparasitic activity against Toxoplasma gondii ME49 tachyzoites infected in human HFF-1 cells assessed as inhibition of parasitic growth preincubated for 48 hrs followed by [5,6-3H]uracil addition and measured after 24 hrs by liquid scintillation counting analysis; format: functional, organism-based; method in brief: as §1
[4] = Selectivity index, ratio of CC50 for human HFF cells to EC50 for Toxoplasma gondii ME49 tachyzoites infected in human HFF cells; format: toxicity, cell-based
Method in brief: (§4)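 Selectivity index computed as CC50 in uninfected HFF cells (72 h exposure) divided by EC50 for the bradyzoite or tachyzoite growth assay run in the same HFF line.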

[5] = Selectivity index, ratio of CC50 for human HFF cells to EC50 for Toxoplasma gondii ME49 bradyzoite infected in human HFF cells; format: toxicity, cell-based; method in brief: as §4
[6] = Kinetic aqueous solubility of the compound in pH 7.4; format: physicochemical; conditions: buffer, read-out: Kinetic_solubility
Method in brief: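 Kinetic aqueous solubility measured at pH 7.4.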

[7] = Stability in CD-1 mouse plasma assessed as parent compound remaining measured after 60 mins by LC-MS/MS method; format: ADME, cell-free; conditions: for remaining at 1 h: CD-1, mouse, read-out: Stabilty
Method in brief: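 Mouse plasma, reported as percent parent compound remaining after 1 h.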

[8] = Lipophilicity log D of compound at pH 7.4; format: physicochemical; conditions: buffer
Method in brief: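 LogD at pH 7.4, determined experimentally.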

[9] = Stability in CD-1 mouse liver microsomes assessed as parent compound remaining measured after 60 mins by LC-MS method; format: ADME, Microsome; conditions: for remaining at 1 h: CD-1, mouse, liver microsomes, read-out: Stabilty; for Stabilty: mouse, microsomes, 1 h
Method in brief: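 Mouse microsomes, reported as percent parent compound remaining after 1 h.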

Toxoplasma gondii [10] = experiment: Ex vivo inhibition of Toxoplasma gondii ME49 bradyzoite isolated from 30 days post infection brain of C57BL/6J mouse transferred to human HFF cells after 3 days using anti-BAG1 by fluorescence assay; format: functional; conditions: time 72.0 hrs
Method in brief: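 Bradyzoites were harvested from brains of four infected mice 30+ days after infection, purified and transferred to HFF cells. Compound was added at 1, 3 or 6 × EC50 and incubated 3 days against a DMSO control. Monolayers were fixed, labelled with anti-BAG1 antibody against a bradyzoite-specific antigen, and imaged by fluorescence.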

[11] = target: T1, Hexokinase (Toxoplasma gondii) (UniProt Q969A8); experiment: Inhibition of hexokinase in Toxoplasma gondii ME49 infected human HFF cells assessed as 13C6-glucose-6-phosphate treated at 2 x EC50 4 hrs postinfection for 5 hrs media changed with [13C6]-glucose; format: cell-based
T1 sequence (whole entry): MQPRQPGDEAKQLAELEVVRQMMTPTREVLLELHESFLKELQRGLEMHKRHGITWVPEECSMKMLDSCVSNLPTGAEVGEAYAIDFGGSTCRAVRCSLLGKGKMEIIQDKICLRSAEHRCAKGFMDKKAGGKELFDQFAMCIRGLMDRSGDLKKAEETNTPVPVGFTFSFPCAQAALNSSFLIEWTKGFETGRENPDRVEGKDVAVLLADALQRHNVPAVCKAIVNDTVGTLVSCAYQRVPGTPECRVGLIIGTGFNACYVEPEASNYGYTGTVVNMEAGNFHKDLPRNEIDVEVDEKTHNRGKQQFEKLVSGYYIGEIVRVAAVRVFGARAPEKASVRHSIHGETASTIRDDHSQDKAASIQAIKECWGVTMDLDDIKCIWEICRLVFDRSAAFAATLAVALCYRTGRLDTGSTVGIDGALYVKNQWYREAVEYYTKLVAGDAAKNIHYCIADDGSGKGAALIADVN
Method in brief: (§5)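 Infected HFF cells were treated 4 h postinfection with DMSO or compound (2 or 6 × EC50). After 5 h the medium was switched to glucose-free RPMI with 13C6-glucose and labelled for 10 min. Samples were rapidly quenched, processed and analysed by broad-spectrum mass spectrometry for 13C6-glucose-6-phosphate (hexokinase product) against DMSO.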

[12] = target: T1, Hexokinase (Toxoplasma gondii); experiment: Inhibition of hexokinase in Toxoplasma gondii ME49 infected human HFF cells assessed as 13C6-glucose-6-phosphate treated at 6 x EC50 4 hrs postinfection for 5 hrs media changed with [13C6]-glucose; format: cell-based; method in brief: as §5
[13] = Ratio of AUC in brain to plasma in male Balb/c mouse at 15 mg/kg, ip; format: ADME, organism-based; conditions: read-out: BPR
Method in brief: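 Male BALB/c mice given a single 15 mg/kg ip injection as a clear solution of the sodium salt. Plasma sampled at 30 min and 2 h after dosing, brain at 2 h. Terminal mean AUC to 2 h determined for plasma (ng/mL) and brain (ng/g). Brain-to-plasma ratio taken from these AUCs.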

[14] = Plasma concentration at 2 hrs in male Balb/c mouse plasma at 15 mg/kg, ip; conditions: in vivo
[15] = Concentration at 2 hrs in male Balb/c mouse brain at 15 mg/kg, ip; conditions: in vivo
HFF = experiment: as §2; format: cell-based; conditions: human, hff, 72 h; method in brief: as §3
[16] = Protein binding in male Balb/c mouse at 15 mg/kg, ip; format: ADME, organism-based; conditions: plasma, read-out: PB (converted)
[17] = Permeability of compound by PAMPA-BBB assay; format: ADME; conditions: read-out: permeability
Method in brief: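 Blood–brain barrier PAMPA, with permeability reported as Pe (10–6 cm/s).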

[18] = HFF cells, read-out: Selectivity ratio

Structure (SMILES) | EC50 (Toxoplasma gondii [1]; Toxoplasma gondii, ME49, HFF-1) [nM] | CC50 at 72 h [2] [nM] | EC50 (Toxoplasma gondii [3]; Toxoplasma gondii, ME49, HFF-1) [nM] | selectivity ratio [4, 18] | selectivity ratio [5, 18] | also measured
Cc1ccc(C(=O)Nc2cc(Cl)cnc2C(=O)O)cc1 | 1100 | 18200 | 1480 | 12.3 | 16.5 | –
COC(=O)c1ncc(Cl)cc1NC(=O)c1ccc(C(C)(C)C)cc1 | 570 | > 50000 | 430 | > 116 | > 87.7 | solubility kinetic [6]: < 1.6 µM; remaining at 1 h [7]: 24.7%; logD ([8]; read-out: logD): 5.3; remaining at 1 h [9]: 2.7%
CC(C)(C)c1ccc(C(=O)Nc2cc(Cl)c(-c3ccccc3)cc2C(=O)O)cc1 | 990 | > 50000 | 460 | – | – | solubility kinetic [6]: 2.7 µM (≈ 1.1 µg/mL); remaining at 1 h [7]: 100%; logD ([8]; read-out: logD): 5.4; remaining at 1 h [9]: 69.2%
COc1cccc(C(=O)Nc2cc(Cl)cnc2C(=O)O)c1 | 6200 | > 50000 | 1820 | > 27.5 | > 8.1 | –
CC(C)(C)c1ccc(C(=O)Nc2cc(Cl)cnc2C(N)=O)cc1 | > 10000 | > 50000 | > 10000 | – | > 50 | –
CC(C)(C)c1ccc(C(=O)Nc2cc(Cl)cnc2C(=O)O)cc1 [listing 1 of 2 here] | – | – | – | – | – | inhibition (Toxoplasma gondii [10]): Active; inhibition [11]: inactive; inhibition [12]: inactive
COc1ccccc1C(=O)Nc1cc(Cl)cnc1C(=O)O | 4900 | > 50000 | 3500 | > 14.3 | > 10.2 | –
CC(C)(C)c1ccc(C(=O)Nc2ccc(Br)nc2C(=O)O)cc1 | 3960 | > 50000 | 5140 | > 9.7 | > 12.6 | –
CC(C)(C)c1ccc(C(=O)Nc2cc(Cl)c(Br)nc2C(=O)O)cc1 | 4090 | > 50000 | 3850 | > 13 | > 12.2 | –
CC(C)(C)c1ccc(C(=O)Nc2cc(Cl)cnc2C(=O)[O-])cc1.[Na+] | – | – | – | – | – | Kp [13]: 0.1; EC50 (Toxoplasma gondii [1]; hff-1): 230 nM; solubility kinetic [6]: 164 µM; plasma concentration at 2 h [14]: 7883 ng/mL; brain concentration at 2 h [15]: 816 ng/g; CC50 (HFF): 2100 nM; EC50 (Toxoplasma gondii [3]; hff-1): 320 nM; Stabilty ([7]; mouse, 1 h): 88.1%; logD [8]: 2.6; selectivity ratio [4]: 6.6; Stabilty [9]: 100%; fraction unbound [16]: 0.005; selectivity ratio [5]: 9.1
CC(C)(C)c1ccc(C(=O)Nc2cc(Cl)c(-c3ccccc3)nc2C(=O)O)cc1 | 410 | 48200 | 560 | 86.1 | 118 | solubility kinetic [6]: 6.4 µM (≈ 2.62 µg/mL); Papp [17]: 5.4 ×10⁻⁶ cm/s; remaining at 1 h [7]: 97.1%; logD ([8]; read-out: logD): 3.9; remaining at 1 h [9]: 85.1%
CC(C)(C)c1ccc(C(=O)Nc2cc(Cl)cnc2C(=O)O)cc1 [listing 2 of 2 here] | 350 | 2500 | 240 | 10.4 | 7.1 | solubility kinetic [6]: 33 µM (≈ 11 µg/mL); Papp [17]: 6.9 ×10⁻⁶ cm/s; remaining at 1 h [7]: 98.4%; logD ([8]; read-out: logD): 2.7; Stabilty [9]: 75.4%
CC(C)(C)c1ccc(C(=O)Nc2cc(Cl)ncc2C(=O)O)cc1 | > 10000 | 23600 | > 10000 | – | > 10 | –
COc1ccc(C(=O)Nc2cc(Cl)cnc2C(=O)O)cc1 | 2410 | > 50000 | 7100 | > 7 | – | selectivity ratio ([5]; HFF cells, read-out: Selectivity Index): > 20.7
CC(C)(C)c1ccc(C(=O)Nc2cc(Cl)cnc2-c2nnn[nH]2)cc1 | 2450 | 1200 | 800 | 1.5 | 0.5 | –
COC(=O)c1cnc(Cl)cc1NC(=O)c1ccc(C(C)(C)C)cc1 | > 10000 | > 50000 | 1690 | > 29.6 | > 10 | –
CC(C)(C)c1ccc(C(=O)Nc2cccnc2C(=O)O)cc1 | 2160 | 9000 | 1110 | 8.1 | 4.2 | –
O=C(Nc1cc(Cl)cnc1C(=O)O)c1ccccc1 | 4470 | > 50000 | 2420 | > 20.7 | > 11.2 | –
